Test results taken from ChEMBL document CHEMBL3792346, “Thiazolino 2-Pyridone Amide Inhibitors of Chlamydia trachomatis Infectivity” (J Med Chem, 2016).

Experiments:
Chlamydia trachomatis [1] = assay: Antimicrobial activity against Chlamydia trachomatis serovar LGV-L2 infected in human HeLa cells assessed as concentration require to reduce relative inclusion forming units by 95% after 48 hrs; type: functional
Summary of the method: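 HeLa cells infected with LGV-L2 at MOI 0.1-0.5; compounds added at 1 hpi, tested at 2.5 µM then 5 or 10 µM or 1, 0.5, 0.25, 0.1 µM; after ~48 h, osmotic lysis, SPG restored, 10-fold dilutions reinfect fresh HeLa; IFUs counted by automated imaging versus DMSO; Reinfect95 = lowest concentration consistently giving 95% IFU reduction; ≥2 experiments in triplicate.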

[2] = Cytotoxicity against human HeLa cells assessed as cell viability at 10 uM after 48 hrs by resazurin assay relative to control; type: cell-based; details: read-out: Activity
Summary of the method: (§1)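 Uninfected HeLa seeded in RPMI, next day switched to colorless DMEM with 10% FBS, 2 mM glutamine; compounds added in triplicate, 48 h at 37 °C; resazurin added, 3 h at 37 °C dark; fluorescence ex 535/em 595 nm; cell-free wells with compound check direct resazurin reduction; mean of three experiments in triplicate, SD over nine replicates.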

Chlamydia trachomatis [3] = assay: Antimicrobial activity against Chlamydia trachomatis serovar LGV-L2 infected in human HeLa cells assessed as decrease in relative inclusion forming units measured 44 to 48 hrs post infection by DAPI staining-based assay; type: functional, organism-based
Summary of the method: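 HeLa229 cells infected with serovar LGV-L2 at MOI 0.3; compounds in DMSO added at 1 hpi as 8-step halving dilutions from 2 to 0.0156 µM; after 44-48 h, osmotic lysis with cold water, SPG restored, lysate 10-fold serially diluted onto fresh HeLa; after 44-48 h, methanol-fixed, anti-Chlamydia/FITC stained, IFUs counted by automated scanner relative to DMSO; EC50 by nonlinear regression, ≥3 independent experiments.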

Chlamydia trachomatis [4] = assay: Antimicrobial activity against Chlamydia trachomatis serovar D infected in human HeLa cells assessed as decrease in relative inclusion forming units measured 44 to 48 hrs post infection by DAPI staining-based assay; type: functional, organism-based
[5] = Cytotoxicity against human HeLa cells assessed as cell viability at 25 uM after 48 hrs by resazurin assay relative to control; type: cell-based; details: read-out: Activity; summary of the method: as §1

Compound	Activity (Chlamydia trachomatis [1]) [µM]	viability at 48 h, 10 µM [2] [%]	EC50 (Chlamydia trachomatis [3]) [µM]	EC50 (Chlamydia trachomatis [4]) [µM]	viability at 48 h, 25 µM [5] [%]
NC(=O)c1ccc(NC(=O)C2CSc3c(C4CC4)c(Cc4cccc5ccccc45)cc(=O)n32)cc1 (stereo not drawn)	2.5	98			
O=C(Nc1ccccc1)[C@@H]1CSc2c(C3CC3)c(Cc3cccc4ccccc34)cc(=O)n21	2.5	100			
O=C(Nc1ccccc1)C1CSc2c(C3CC3)c(Cc3ccc(Cl)cc3)cc(=O)n21 (stereo not drawn)	2.5	94			
O=C(Nc1cccc(Cl)c1)C1CSc2c(C3CC3)c(Cc3cccc4ccccc34)cc(=O)n21 (stereo not drawn)	2.5	100			
O=C(Nc1ccc(F)cc1)C1CSc2c(C3CC3)c(Cc3cccc4ccccc34)cc(=O)n21 (stereo not drawn)	2.5	98			
Cc1cc(=O)n2c(c1C1CC1)SCC2C(=O)Nc1ccccc1 (stereo not drawn)	10	99			
O=C(Nc1ccccn1)C1CSc2c(C3CC3)c(Cc3cccc4ccccc34)cc(=O)n21 (stereo not drawn)	10	90			
O=C(Nc1ccc(Cl)cc1)C1CSc2c(C3CC3)c(Cc3cccc4ccccc34)cc(=O)n21 (stereo not drawn)	2.5	94			
Cc1ccc(NC(=O)C2CSc3c(C4CC4)c(Cc4cccc(C)c4C)c(N)c(=O)n32)cc1 (stereo not drawn)	1	101	0.281	0.274	102
Cc1cccc(Cc2cc(=O)n3c(c2C2CC2)SCC3C(=O)Nc2ccccc2)c1C (stereo not drawn)	2.5	91			
Cc1ccc(NC(=O)C2CSc3c(C4CC4)c(Cc4ccc(Cl)cc4)cc(=O)n32)cc1 (stereo not drawn)	1	89			
CCc1cccc(NC(=O)C2CSc3c(C4CC4)c(Cc4cccc5ccccc45)cc(=O)n32)c1 (stereo not drawn)	2.5	100			
Cc1ccc(NC(=O)C2CSc3c(C4CC4)c(Cc4ccc(Cl)cc4)c(N)c(=O)n32)cc1 (stereo not drawn)	2.5	101	0.266	0.27	102
Cc1cccc(NC(=O)C2CSc3c(C4CC4)c(Cc4cccc5ccccc45)cc(=O)n32)c1 (stereo not drawn)	1	99	0.102		100
O=C(NCc1ccccc1)C1CSc2c(C3CC3)c(Cc3cccc4ccccc34)cc(=O)n21 (stereo not drawn)	2.5	93			
O=C(Nc1ccccc1)[C@H]1CSc2c(C3CC3)c(Cc3cccc4ccccc34)cc(=O)n21	2.5	100			
CNC(=O)c1cccc(NC(=O)C2CSc3c(C4CC4)c(Cc4cccc5ccccc45)cc(=O)n32)c1 (stereo not drawn)	10	93			
O=C(NC1CCCCC1)C1CSc2c(C3CC3)c(Cc3cccc4ccccc34)cc(=O)n21 (stereo not drawn)	10	88			
Cc1ccc(NC(=O)C2CSc3c(C4CC4)c(Cc4cccc5ccccc45)c(N)c(=O)n32)cc1 (stereo not drawn)	0.25	98	0.14	0.099	98
Cc1ccc(NC(=O)C2CSc3c(C4CC4)c(Cc4cccc5ccccc45)cc(=O)n32)cc1 (stereo not drawn)	2.5	97			
O=C(Nc1ccncn1)C1CSc2c(C3CC3)c(Cc3cccc4ccccc34)cc(=O)n21 (stereo not drawn)	2.5	92			
Cc1cccc(Cc2cc(=O)n3c(c2C2CC2)SCC3C(=O)Nc2ccccc2)c1 (stereo not drawn)	2.5	87			
O=C(Nc1nccs1)C1CSc2c(C3CC3)c(Cc3cccc4ccccc34)cc(=O)n21 (stereo not drawn)	5	96			
O=C(C1CSc2c(C3CC3)c(Cc3cccc4ccccc34)cc(=O)n21)N1CCCCC1 (stereo not drawn)	>10	86			

Compound	Activity (Chlamydia trachomatis [1]) [µM]	viability at 48 h, 10 µM [2] [%]	EC50 (Chlamydia trachomatis [3]) [µM]	EC50 (Chlamydia trachomatis [4]) [µM]	viability at 48 h, 25 µM [5] [%]
O=C(Nc1ccccc1F)C1CSc2c(C3CC3)c(Cc3cccc4ccccc34)cc(=O)n21 (stereo not drawn)	2.5	96			
NS(=O)(=O)c1ccc(NC(=O)C2CSc3c(C4CC4)c(Cc4cccc5ccccc45)cc(=O)n32)cc1 (stereo not drawn)	10	95			
COc1cccc(NC(=O)C2CSc3c(C4CC4)c(Cc4cccc5ccccc45)cc(=O)n32)c1 (stereo not drawn)	2.5	98			
Cc1ccc(NC(=O)C2CSc3c(C4CC4)c(Cc4cccc(C)c4C)cc(=O)n32)cc1 (stereo not drawn)	1	95			
CON(C)C(=O)C1CSc2c(C3CC3)c(Cc3cccc4ccccc34)cc(=O)n21 (stereo not drawn)	>10	88			
O=C(Nc1ccccc1)C1CSc2c(C3CC3)c(Cc3cccc(Cl)c3Cl)cc(=O)n21 (stereo not drawn)	2.5	85			
O=C(Nc1ccccc1)[C@@H]1CSc2c(C3CC3)c(Cc3cccc4ccccc34)c(CN3CCOCC3)c(=O)n21	5	99			
O=C(Nc1ccncc1)C1CSc2c(C3CC3)c(Cc3cccc4ccccc34)cc(=O)n21 (stereo not drawn)	5	69			
Nc1c(Cc2cccc3ccccc23)c(C2CC2)c2n(c1=O)C(C(=O)Nc1ccncn1)CS2 (stereo not drawn)	2.5	99			88
O=C(Nc1ccccc1)C1CSc2c(C3CC3)c(Cc3ccccc3)cc(=O)n21 (stereo not drawn)	2.5	96			
CN(C(=O)C1CSc2c(C3CC3)c(Cc3cccc4ccccc34)cc(=O)n21)c1ccccc1 (stereo not drawn)	5	96			
O=C(Nc1cccnc1)C1CSc2c(C3CC3)c(Cc3cccc4ccccc34)cc(=O)n21 (stereo not drawn)	10	77			
COc1ccc(Cc2cc(=O)n3c(c2C2CC2)SCC3C(=O)Nc2ccccc2)cc1 (stereo not drawn)	2.5	103			
O=C(Nc1ccccc1)C1CSc2c(C3CC3)c(Cc3cccc4ncccc34)cc(=O)n21 (stereo not drawn)	10	91			
NC(=O)c1ccc(NC(=O)C2CSc3c(C4CC4)c(Cc4cccc5ccccc45)c(N)c(=O)n32)cc1 (stereo not drawn)	>10	103			
O=C(Nc1cccc(C(F)(F)F)c1)C1CSc2c(C3CC3)c(Cc3cccc4ccccc34)cc(=O)n21 (stereo not drawn)	2.5	95			
CNC(=O)C1CSc2c(C3CC3)c(Cc3cccc4ccccc34)cc(=O)n21 (stereo not drawn)	10	93			
O=C(Nc1cccc(F)c1)C1CSc2c(C3CC3)c(Cc3cccc4ccccc34)cc(=O)n21 (stereo not drawn)	2.5	96			
O=C(C1CSc2c(C3CC3)c(Cc3cccc4ccccc34)cc(=O)n21)N1CCOCC1 (stereo not drawn)	>10	90			
Cc1ccc(Cc2cc(=O)n3c(c2C2CC2)SCC3C(=O)Nc2ccccc2)cc1C (stereo not drawn)	2.5	91			
O=C(Nc1ccccc1)C1CSc2c(C3CC3)c(Cc3cccc4ccccc34)cc(=O)n21 (racemic)	2.5	100			
CN1CCN(C(=O)C2CSc3c(C4CC4)c(Cc4cccc5ccccc45)cc(=O)n32)CC1 (stereo not drawn)	>10	96			
COc1ccc(NC(=O)C2CSc3c(C4CC4)c(Cc4cccc5ccccc45)cc(=O)n32)cc1 (stereo not drawn)	2.5	100			
O=C(O)c1c(Cc2cccc3ccccc23)c(C2CC2)c2n(c1=O)C(C(=O)Nc1ccccc1)CS2 (stereo not drawn)	> 10	103			
